Results published in ChEMBL document CHEMBL1275379, “Indazolylpyrazolopyrimidine as highly potent B-Raf inhibitors with in vivo activity” (J Med Chem, 2010).
Active and inactive are the calls of the source. No cut-off for these calls is given here.

How the values were obtained:
[1] = biological target: Serine/threonine-protein kinase PLK1 (Homo sapiens) (UniProt P53350); test: Inhibition of PLK1 at 1 uM
[2] = biological target: Protein kinase C delta type (Homo sapiens) (UniProt Q05655); test: Inhibition of PRKCD at 1 uM
[3] = biological target: Vascular endothelial growth factor receptor 2 (Homo sapiens) (UniProt P35968); test: Inhibition of KDR at 1 uM
[4] = Volume of distribution at steady state in nude mouse; type: ADME, organism-based; conditions: in vivo, read-out: Vdss
[5] = biological target: Aurora kinase A (Homo sapiens) (UniProt O14965); test: Inhibition of AURKA at 1 uM
[6] = biological target: Tyrosine-protein kinase Yes (Homo sapiens, UniProt P07947); conditions: 1 uM
[7] = AUC (infinity) in nude mouse at 10 mg/kg, po; type: ADME, organism-based; set-up: time infinity, dose 10 mg/kg, route oral; conditions: plasma
[8] = Inhibition of MAP3K at 1 uM
[9] = tested on: Mus musculus; test: Toxicity in human A375 cells xenografted nude mouse; type: organism-based, A-375; conditions: in vivo
[10] = biological target: Proto-oncogene tyrosine-protein kinase receptor Ret (Homo sapiens, UniProt P07949); test: Inhibition of RET at 1 uM
[11] = biological target: Rho-associated protein kinase 1 (Homo sapiens) (UniProt Q13464); test: Inhibition of ROCK1 at 1 uM
[12] = biological target: Tyrosine-protein kinase BTK (Homo sapiens) (UniProt Q06187); test: Inhibition of BTK at 1 uM
[13] = biological target: Aurora kinase B (Homo sapiens) (UniProt Q96GD4); test: Inhibition of AURKB at 1 uM
[14] = biological target: Serine/threonine-protein kinase B-raf (Homo sapiens, UniProt P15056); test: Inhibition of BRAF at 1 uM
[15] = biological target: Receptor tyrosine-protein kinase erbB-2 (Homo sapiens) (UniProt P04626); test: Inhibition of ERBB2 at 1 uM
[16] = biological target: Inhibitor of nuclear factor kappa-B kinase subunit beta (Homo sapiens) (UniProt O14920); test: Inhibition of IKBKB at 1 uM
[17] = biological target: Serine/threonine-protein kinase Sgk1 (Homo sapiens) (UniProt O00141); test: Inhibition of SGK at 1 uM
[18] = biological target: Dual specificity mitogen-activated protein kinase kinase 1 (Homo sapiens) (UniProt Q02750); test: Inhibition of MAP2K at 1 uM
[19] = biological target: Serine/threonine-protein kinase Nek2 (Homo sapiens) (UniProt P51955); test: Inhibition of NEK2 at 1 uM
[20] = biological target: Tyrosine-protein kinase Lck (Homo sapiens, UniProt P06239); test: Inhibition of LCK
[21] = biological target: Ephrin type-A receptor 1 (Homo sapiens) (UniProt P21709); test: Inhibition of EPHA1 at 1 uM
[22] = biological target: Serine/threonine-protein kinase pim-1 (Homo sapiens) (UniProt P11309); test: Inhibition of PIM1 at 1 uM
[23] = tested on: COLO 205; test: Antitumor activity against human COLO205 cells xenografted in nude mouse assessed as tumor growth inhibition at 7.5 mg/kg, po; type: functional, organism-based; set-up: dose 7.5 mg/kg
[24] = biological target: Tyrosine-protein kinase ZAP-70 (Homo sapiens) (UniProt P43403); test: Inhibition of ZAP70 at 1 uM
[25] = biological target: High affinity nerve growth factor receptor (Homo sapiens) (UniProt P04629); test: Inhibition of NTRK1 at 1 uM
[26] = biological target: Mitogen-activated protein kinase 14 (Homo sapiens, UniProt Q16539); conditions: 1 uM
[27] = biological target: Receptor-type tyrosine-protein kinase FLT3 (Homo sapiens) (UniProt P36888); test: Inhibition of FLT3 at 1 uM
[28] = tested on: Mus musculus; test: Inhibition of BRAF-mediated ERK phosphorylation in human A375 cells xenografted nude mouse at 10 mg/kg, po QD; type: functional, organism-based; set-up: dose 10 mg/kg; conditions: A-375
In short: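 Nude mice bearing A375 xenografts received an oral 10 mg/kg dose once daily. Tumours were taken from treated and untreated animals 6 h after the first dose, and ERK phosphorylation in tumour tissue was measured.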

[29] = biological target: Serine/threonine-protein kinase Chk2 (Homo sapiens) (UniProt O96017); test: Inhibition of CHEK2 at 1 uM
[30] = biological target: Tyrosine-protein kinase CSK (Homo sapiens) (UniProt P41240); test: Inhibition of CSK at 1 uM
[31] = tested on: A-375; test: Antitumor activity against human A375 cells xenografted in nude mouse assessed as tumor growth inhibition at 7.5 mg/kg, po; type: functional; conditions: read-out: TGI
In short: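 A375 xenografts in nude mice dosed orally once daily; n = 10 per arm; tumour size measured by caliper at set times; error shown as standard deviation.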

[32] = biological target: MAP kinase-activated protein kinase 2 (Homo sapiens) (UniProt P49137); test: Inhibition of MAPKAPK2 at 1 uM
[33] = biological target: Ribosomal protein S6 kinase beta-1 (Homo sapiens) (UniProt P23443); test: Inhibition of RPS6B1 at 1 uM
[34] = biological target: Glycogen synthase kinase-3 beta (Homo sapiens) (UniProt P49841); test: Inhibition of GSK3B at 1 uM
[35] = biological target: RAF proto-oncogene serine/threonine-protein kinase (Homo sapiens, UniProt P04049); test: Inhibition of C-raf

Sequence of Tyrosine-protein kinase CSK (Homo sapiens) (P41240 2-450 limits assumed): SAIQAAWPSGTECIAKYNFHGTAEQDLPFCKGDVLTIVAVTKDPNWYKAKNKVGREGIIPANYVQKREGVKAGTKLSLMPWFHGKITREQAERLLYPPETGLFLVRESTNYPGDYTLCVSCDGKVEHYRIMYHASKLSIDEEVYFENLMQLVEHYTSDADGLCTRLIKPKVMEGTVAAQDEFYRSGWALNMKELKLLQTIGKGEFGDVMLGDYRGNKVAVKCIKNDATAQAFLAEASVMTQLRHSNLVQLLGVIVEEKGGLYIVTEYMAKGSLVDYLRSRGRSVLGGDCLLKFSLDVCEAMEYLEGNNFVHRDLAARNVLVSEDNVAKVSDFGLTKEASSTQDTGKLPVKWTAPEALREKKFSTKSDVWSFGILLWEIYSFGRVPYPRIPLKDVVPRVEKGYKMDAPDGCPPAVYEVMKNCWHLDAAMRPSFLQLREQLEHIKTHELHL
Sequence of MAP kinase-activated protein kinase 2 (Homo sapiens) (P49137 whole entry, looked up): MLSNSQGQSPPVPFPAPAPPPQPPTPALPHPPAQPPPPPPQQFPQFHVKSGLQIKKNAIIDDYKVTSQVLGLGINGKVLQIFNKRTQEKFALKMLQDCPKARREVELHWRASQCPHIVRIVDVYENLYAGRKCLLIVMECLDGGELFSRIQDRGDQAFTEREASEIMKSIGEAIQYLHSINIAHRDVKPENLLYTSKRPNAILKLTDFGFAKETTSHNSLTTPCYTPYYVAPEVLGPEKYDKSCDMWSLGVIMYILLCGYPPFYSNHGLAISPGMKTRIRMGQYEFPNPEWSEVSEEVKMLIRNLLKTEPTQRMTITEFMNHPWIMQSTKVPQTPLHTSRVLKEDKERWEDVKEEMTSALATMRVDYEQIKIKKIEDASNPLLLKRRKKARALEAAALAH
Sequence of High affinity nerve growth factor receptor (Homo sapiens) (P04629 33-796 limits assumed): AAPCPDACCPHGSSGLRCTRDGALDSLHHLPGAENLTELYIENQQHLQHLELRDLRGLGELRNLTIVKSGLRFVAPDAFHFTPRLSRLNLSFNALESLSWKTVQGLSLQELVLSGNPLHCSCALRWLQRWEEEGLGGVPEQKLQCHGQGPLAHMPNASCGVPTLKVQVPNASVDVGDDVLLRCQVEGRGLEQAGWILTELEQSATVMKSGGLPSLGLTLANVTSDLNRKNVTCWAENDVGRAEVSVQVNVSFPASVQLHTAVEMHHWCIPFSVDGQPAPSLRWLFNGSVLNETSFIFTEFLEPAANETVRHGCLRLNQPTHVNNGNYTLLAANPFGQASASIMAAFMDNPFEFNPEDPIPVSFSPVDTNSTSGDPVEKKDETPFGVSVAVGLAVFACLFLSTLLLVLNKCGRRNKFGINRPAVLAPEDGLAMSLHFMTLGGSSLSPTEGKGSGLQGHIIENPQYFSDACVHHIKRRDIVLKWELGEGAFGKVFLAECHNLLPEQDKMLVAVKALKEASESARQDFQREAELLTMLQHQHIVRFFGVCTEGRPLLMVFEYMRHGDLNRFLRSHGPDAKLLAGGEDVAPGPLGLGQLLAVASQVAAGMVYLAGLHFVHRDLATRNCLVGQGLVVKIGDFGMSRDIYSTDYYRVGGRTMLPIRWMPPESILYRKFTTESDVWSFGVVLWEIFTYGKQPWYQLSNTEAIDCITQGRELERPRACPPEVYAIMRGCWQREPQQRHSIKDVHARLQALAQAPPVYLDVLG
Sequence of Proto-oncogene tyrosine-protein kinase receptor Ret (P07949 whole entry): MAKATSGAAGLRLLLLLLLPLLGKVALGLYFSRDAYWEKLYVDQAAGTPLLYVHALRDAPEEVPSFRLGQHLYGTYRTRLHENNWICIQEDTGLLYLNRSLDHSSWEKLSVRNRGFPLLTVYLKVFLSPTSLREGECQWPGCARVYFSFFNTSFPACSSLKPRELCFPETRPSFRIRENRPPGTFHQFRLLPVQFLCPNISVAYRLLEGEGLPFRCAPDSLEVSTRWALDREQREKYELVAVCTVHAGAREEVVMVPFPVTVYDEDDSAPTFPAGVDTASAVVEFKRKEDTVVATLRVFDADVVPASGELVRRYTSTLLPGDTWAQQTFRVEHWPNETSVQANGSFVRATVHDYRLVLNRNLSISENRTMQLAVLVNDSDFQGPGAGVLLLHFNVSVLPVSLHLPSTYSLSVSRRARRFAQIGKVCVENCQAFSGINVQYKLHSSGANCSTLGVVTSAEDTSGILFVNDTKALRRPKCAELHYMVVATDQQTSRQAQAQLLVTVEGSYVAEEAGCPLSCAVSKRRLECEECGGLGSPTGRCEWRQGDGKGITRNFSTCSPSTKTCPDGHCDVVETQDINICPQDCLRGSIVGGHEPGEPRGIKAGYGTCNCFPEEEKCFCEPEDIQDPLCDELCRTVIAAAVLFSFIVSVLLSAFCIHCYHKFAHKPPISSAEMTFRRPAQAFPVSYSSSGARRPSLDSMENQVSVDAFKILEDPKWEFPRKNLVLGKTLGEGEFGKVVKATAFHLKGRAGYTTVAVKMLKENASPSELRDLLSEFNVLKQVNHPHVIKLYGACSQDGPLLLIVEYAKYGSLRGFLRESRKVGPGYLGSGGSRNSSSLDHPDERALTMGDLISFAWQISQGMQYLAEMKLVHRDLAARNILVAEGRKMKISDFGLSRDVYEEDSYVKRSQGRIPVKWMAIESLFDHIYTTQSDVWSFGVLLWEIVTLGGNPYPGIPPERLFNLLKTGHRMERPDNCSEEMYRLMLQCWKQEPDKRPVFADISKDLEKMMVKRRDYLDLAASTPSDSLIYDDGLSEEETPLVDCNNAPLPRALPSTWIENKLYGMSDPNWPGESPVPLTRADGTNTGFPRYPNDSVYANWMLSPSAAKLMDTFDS
Sequence of Serine/threonine-protein kinase Sgk1 (Homo sapiens) (O00141 whole entry): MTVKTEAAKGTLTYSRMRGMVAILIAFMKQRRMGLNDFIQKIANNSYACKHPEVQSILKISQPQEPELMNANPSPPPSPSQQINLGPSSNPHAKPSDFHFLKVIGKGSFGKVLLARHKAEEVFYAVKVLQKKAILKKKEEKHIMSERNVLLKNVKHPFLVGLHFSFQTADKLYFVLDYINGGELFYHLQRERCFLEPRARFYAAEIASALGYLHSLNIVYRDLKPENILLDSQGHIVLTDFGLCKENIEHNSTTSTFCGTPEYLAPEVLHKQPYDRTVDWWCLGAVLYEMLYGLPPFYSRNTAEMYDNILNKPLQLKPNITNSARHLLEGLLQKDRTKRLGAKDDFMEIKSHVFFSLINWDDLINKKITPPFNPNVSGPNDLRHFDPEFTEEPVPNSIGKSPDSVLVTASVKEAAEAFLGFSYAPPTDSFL
Sequence of Ribosomal protein S6 kinase beta-1 (Homo sapiens) (P23443 whole entry, looked up): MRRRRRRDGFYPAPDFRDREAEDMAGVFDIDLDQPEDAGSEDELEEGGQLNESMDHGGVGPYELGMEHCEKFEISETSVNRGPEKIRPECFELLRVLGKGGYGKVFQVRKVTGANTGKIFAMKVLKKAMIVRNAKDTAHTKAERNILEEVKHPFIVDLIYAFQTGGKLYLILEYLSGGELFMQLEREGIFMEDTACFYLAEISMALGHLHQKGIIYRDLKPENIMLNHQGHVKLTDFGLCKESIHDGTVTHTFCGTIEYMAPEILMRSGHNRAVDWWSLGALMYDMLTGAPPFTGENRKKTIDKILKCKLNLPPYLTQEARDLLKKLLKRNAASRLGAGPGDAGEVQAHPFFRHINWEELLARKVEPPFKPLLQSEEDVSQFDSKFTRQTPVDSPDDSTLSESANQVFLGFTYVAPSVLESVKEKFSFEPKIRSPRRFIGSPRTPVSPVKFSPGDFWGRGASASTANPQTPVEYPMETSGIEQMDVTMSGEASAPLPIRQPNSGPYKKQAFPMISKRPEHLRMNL
Sequence of Serine/threonine-protein kinase Nek2 (Homo sapiens) (P51955 whole entry): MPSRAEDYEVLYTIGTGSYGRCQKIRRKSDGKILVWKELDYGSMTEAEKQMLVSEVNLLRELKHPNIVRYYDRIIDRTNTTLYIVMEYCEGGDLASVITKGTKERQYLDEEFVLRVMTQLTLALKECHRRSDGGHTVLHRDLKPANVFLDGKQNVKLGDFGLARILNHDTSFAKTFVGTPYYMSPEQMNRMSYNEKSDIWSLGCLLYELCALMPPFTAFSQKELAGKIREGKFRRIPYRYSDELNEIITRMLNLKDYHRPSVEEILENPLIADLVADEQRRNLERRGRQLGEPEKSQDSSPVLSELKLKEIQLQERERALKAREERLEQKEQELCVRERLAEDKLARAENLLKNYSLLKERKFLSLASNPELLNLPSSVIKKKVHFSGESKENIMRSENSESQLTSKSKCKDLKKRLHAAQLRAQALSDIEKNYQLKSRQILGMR
Sequence of Tyrosine-protein kinase BTK (Homo sapiens) (Q06187 whole entry): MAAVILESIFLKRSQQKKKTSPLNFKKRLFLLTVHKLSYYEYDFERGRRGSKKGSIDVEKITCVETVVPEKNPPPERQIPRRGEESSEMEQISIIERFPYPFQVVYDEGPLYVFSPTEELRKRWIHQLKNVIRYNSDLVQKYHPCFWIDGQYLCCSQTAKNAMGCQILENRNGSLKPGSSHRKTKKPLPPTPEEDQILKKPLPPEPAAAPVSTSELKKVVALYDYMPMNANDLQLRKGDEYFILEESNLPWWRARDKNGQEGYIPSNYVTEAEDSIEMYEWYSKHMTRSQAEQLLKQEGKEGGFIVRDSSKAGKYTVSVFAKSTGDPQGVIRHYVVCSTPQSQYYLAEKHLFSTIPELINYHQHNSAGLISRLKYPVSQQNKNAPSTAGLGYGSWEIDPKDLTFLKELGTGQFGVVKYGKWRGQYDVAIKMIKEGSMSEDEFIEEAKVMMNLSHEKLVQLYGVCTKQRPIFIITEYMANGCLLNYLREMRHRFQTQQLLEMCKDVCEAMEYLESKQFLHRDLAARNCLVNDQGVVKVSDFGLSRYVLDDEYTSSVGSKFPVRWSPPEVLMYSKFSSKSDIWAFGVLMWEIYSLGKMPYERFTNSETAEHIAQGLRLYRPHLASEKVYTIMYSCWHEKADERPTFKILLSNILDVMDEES

CN1C[C@@H]2C[C@H]1CN2c1cc(F)c(-c2ccnc3c(-c4cccc5[nH]ncc45)c(-c4ccncc4)nn23)c(F)c1
inhibition [1]: 11%
inhibition [2]: 10%
inhibition [3]: 39%
Vd [4]: 4.7 L/kg
inhibition [5]: 7%
inhibition [6]: 68%
AUC(0-inf) [7]: 4000 ng·h/mL
inhibition [8]: 4%
Activity [9]: Non-toxic
inhibition [10]: 84%
inhibition [11]: 3%
inhibition [12]: 48%
inhibition [13]: 0%
inhibition [14]: 100%
inhibition [15]: 37%
inhibition [16]: 5%
inhibition [17]: 8%
inhibition [18]: 12%
inhibition [19]: 6%
IC50 [20]: 505 nM
inhibition [21]: 84%
inhibition [22]: 5%
TGI [23]: Active
inhibition [24]: 4%
inhibition [25]: 25%
inhibition [26]: 81%
inhibition [27]: 23%
inhibition [28]: Active
inhibition [29]: 7%
inhibition [30]: 19%
inhibition in vivo at 7.5 mg/kg [31]: 39%
inhibition [32]: -1%
inhibition [33]: 5%
inhibition [34]: 35%
IC50 [35]: 8.52 nM
